Measurements published in PMC8412899 (ACS Omega, 2021).
pKi: −log10 of the molar value.

What was measured:
[1] = Atropoisomer stability in solution; format: physicochemical
MCL-1 [2] = target: T1, MCL-1 (Homo sapiens, UniProt Q07820); test: FP; format: binding; conditions: FP MCL-1 Ki
cleaved PARP = test: In vivo PD: increase of cleaved PARP in AMO1 xenografted mice; conditions: for PARP activation (fold): AMO1 xenografted mice, 16 h after i.v. bolus treatment at 12.5 mg/kg
Summary of the method: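 Female CB-17 SCID mice (6–7 weeks) were implanted s.c. with 5 × 10⁶ AMO-1 cells in 50:50 medium:Matrigel. At ~200 mm³ tumor volume they were randomized, n = 3 per group. Test compound in 20% HPbCD/25 mM HCl was given as a single 12.5 mg/kg i.v. bolus. Cleaved PARP increase was measured in tumors 16 h later.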

MCL-1 [3] = target: T1, MCL-1; test: QA; format: binding; conditions: for pKi: QA MCL-1 Ki
NCI-H929 cells = test: MTT cell viability assay of NCI H929 cell line; format: cell-based
[4] = system: human multiple myeloma cell line xenograft (AMO-1); test: AMO-1 efficacy model; format: in vivo, mice; conditions: QD5, i.v. bolus; for %TGI (day): D14
Summary of the method: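 Female CB-17 SCID mice (6–7 weeks) received 5 × 10⁶ AMO-1 cells s.c. in the right flank, in 50:50 growth medium:Matrigel. At ~200 mm³ they were randomized, n = 8. Freshly prepared test compound in 20% HPbCD/25 mM HCl was given i.v. daily ×5. Calipers were read 2–3×/week; volume = length × width²/2. TGI was taken at the control group's last day and at maximum; TGD used a 500 mm³ median.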

[5] = In vivo PK characteristics; design: species or system mice; conditions: mouse, iv, 12.5 mg/kg
[6] = indole analogue versus preceding benzofurane/benzothiophene analogues

T1 sequence (Q07820 whole entry): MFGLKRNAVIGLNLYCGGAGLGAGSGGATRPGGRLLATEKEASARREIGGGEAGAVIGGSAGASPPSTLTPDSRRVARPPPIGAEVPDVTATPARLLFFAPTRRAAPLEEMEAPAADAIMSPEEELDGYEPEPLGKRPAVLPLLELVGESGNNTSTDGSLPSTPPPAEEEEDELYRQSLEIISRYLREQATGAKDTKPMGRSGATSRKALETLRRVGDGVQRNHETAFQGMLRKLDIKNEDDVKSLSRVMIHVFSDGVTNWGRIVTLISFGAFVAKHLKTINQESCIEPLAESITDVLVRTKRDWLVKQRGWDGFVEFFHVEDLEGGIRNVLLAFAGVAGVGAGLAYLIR

In the case of CCc1c(-c2cccc(Cl)c2C)c2c(N[C@H](Cc3ccccc3)C(=O)O)ncnc2n1C (single isomer, unassigned) [Compound 2b, N-[(5Sa)-5-(3-Chloro-2-methylphenyl)-6-ethyl-7-methyl-7H-pyrrolo[2,3-d]pyrimidin-4-yl]-D-phenylalanine], the atropoisomer stability [1] was “stable under the testing conditions” and the pKi (MCL-1 [2]) was 5.06.
For COc1ccccc1-c1nccc(COc2ccccc2C[C@@H](Nc2ncnc3oc(-c4ccc(F)cc4)c(-c4ccc(OCCN5CCN(C)CC5)c(Cl)c4C)c23)C(=O)O)n1 [Compound 25, N-[(5Sa)-5-{3-Chloro-2-methyl-4-[2-(4-methylpiperazin-1-yl)ethoxy]phenyl}-6-(4-fluorophenyl)furo[2,3-d]pyrimidin-4-yl]-2-{[2-(2-methoxyphenyl)pyrimidin-4-yl]methoxy}-D-phenylalanine], the atropoisomer stability [1] was “stable in solution”, the “PARP activation (fold)” value (cleaved PARP) was 60 fold and the “PARP activation, fold less” value (cleaved PARP; than for the hydroxy acid analogue) was “about 2 fold”. For the same compound, the pKi (MCL-1 [3]) was 9.21.
With Cc1c(Cl)cccc1-c1c2n(c3ncnc(N[C@H](Cc4ccccc4)C(=O)O)c13)CCC2 [Compound 11, N-[5-(3-Chloro-2-methylphenyl)-7,8-dihydro-6H-pyrimido[5,4-b]pyrrolizin-4-yl]-D-phenylalanine] the atropoisomer stability [1] was “facile interconversion of the atropoisomers in solution”.
In the case of COc1ccccc1-c1nccc(COc2ccccc2C[C@@H](Oc2nccc3nc(-c4ccc(F)cc4)c(-c4ccc(OCCN5CCN(C)CC5)c(Cl)c4C)n23)C(=O)O)n1 [Compound 26, (2R)-2-{[(3Ra)-3-{3-Chloro-2-methyl-4-[2-(4-methylpiperazin-1-yl)ethoxy]phenyl}-2-(4-fluorophenyl)imidazo[1,2-c]pyrimidin-5-yl]oxy}-3-(2-{[2-(2-methoxyphenyl)pyrimidin-4-yl]methoxy}phenyl)propanoic Acid], the pKi (MCL-1 [3]) was 8.09, the drop in affinity (MCL-1 [3]; compared to 16a) was 200 fold and the “drop in cellular activity” value (NCI-H929 cells; compared to 16a) was 200 fold.
In the case of COc1ccccc1-c1nccc(COc2ccccc2C[C@@H](Oc2cccc3sc(-c4ccc(F)cc4)c(-c4ccc(OCCN5CCN(C)CC5)c(Cl)c4C)c23)C(=O)O)n1 [Compound 20, (2R)-2-{[(3Sa)-3-{3-Chloro-2-methyl-4-[2-(4-methylpiperazin-1-yl)ethoxy]phenyl}-2-(4-fluorophenyl)-1-benzothiophen-4-yl]oxy}-3-(2-{[2-(2-methoxyphenyl)pyrimidin-4-yl]methoxy}phenyl)propanoic Acid], the “PARP activation (fold)” value (cleaved PARP) was 156 fold and the pKi (MCL-1 [3]) was 8.74.
In the case of COc1ccccc1-c1nccc(COc2ccccc2C[C@@H](Oc2ncnc3c2c(-c2ccc(OCCN4CCN(C)CC4)c(Cl)c2C)c(-c2ccc(F)cc2)n3C)C(=O)O)n1 [Compound 23, (2R)-2-[(5Sa)-5-[3-Chloro-2-methyl-4-[2-(4-methylpiperazin-1-yl)ethoxy]phenyl]-6-(4-fluorophenyl)-7-methyl-pyrrolo[2,3-d]pyrimidin-4-yl]oxy-3-[2-[[2-(2-methoxyphenyl)pyrimidin-4-yl]methoxy]phenyl]propanoic Acid], the atropoisomer stability [1] was “rapid isomerization”, the “PARP activation (fold)” value (cleaved PARP) was 5 fold and the pKi (MCL-1 [3]) was 9.19. The fold less active (MCL-1 [3]; compared to 16a, affinity and activity) was “about 20 fold”.
In the case of COc1ccccc1-c1nccc(COc2ccccc2C[C@@H](Nc2nccc3sc(-c4ccc(F)cc4)c(-c4ccc(OCCN5CCN(C)CC5)c(Cl)c4C)c23)C(=O)O)n1 [Compound 19, N-[3-{3-Chloro-2-methyl-4-[2-(4-methylpiperazin-1-yl)ethoxy]phenyl}-2-(4-fluorophenyl)thieno[3,2-c]pyridin-4-yl]-2-{[2-(2-methoxyphenyl)pyrimidin-4-yl]methoxy}-D-phenylalanine], the pKi (MCL-1 [3]) was 8.92, the drop in affinity (MCL-1 [3]; compared to 16b) was 2–4 fold and the “drop in cellular activity” value (NCI-H929 cells; compared to 16b) was 2–4 fold.
With COc1ccccc1-c1nccc(COc2ccccc2C[C@@H](Oc2ccnc3sc(-c4ccc(F)cc4)c(-c4ccc(OCCN5CCN(C)CC5)c(Cl)c4C)c23)C(=O)O)n1 [Compound 17, (2R)-2-{[(3Sa)-3-{3-Chloro-2-methyl-4-[2-(4-methylpiperazin-1-yl)ethoxy]phenyl}-2-(4-fluorophenyl)thieno[2,3-b]pyridin-4-yl]oxy}-3-(2-{[2-(2-methoxyphenyl)pyrimidin-4-yl]methoxy}phenyl)propanoic Acid] the “PARP activation (fold)” value (cleaved PARP) was 12 fold and the pKi (MCL-1 [3]) was 10.00.
In the case of COc1ccccc1-c1nccc(COc2ccccc2C[C@@H](Oc2cccc3c2c(-c2ccc(OCCN4CCN(C)CC4)c(Cl)c2C)c(-c2ccc(F)cc2)n3C)C(=O)O)n1 [Compound 22, (2R)-2-{[(3Sa)-3-{3-Chloro-2-methyl-4-[2-(4-methylpiperazin-1-yl)ethoxy]phenyl}-2-(4-fluorophenyl)-1-methyl-1H-indol-4-yl]oxy}-3-(2-{[2-(2-methoxyphenyl)pyrimidin-4-yl]methoxy}phenyl)propanoic Acid], the pKi (MCL-1 [3]) was 8.64, the “drop of on-target affinity” value (MCL-1 [3]; [6]) was “ca. 2 fold” and the “drop of cellular activity” value (NCI-H929 cells; [6]) was “ca. 2 fold”.
In the case of COc1ccccc1-c1nccc(COc2ccccc2C[C@@H](Oc2ncnc3oc(-c4ccc(F)cc4)c(-c4ccc(OCCN5CCN(C)CC5)c(Cl)c4C)c23)C(=O)O)n1 [Compound 24, (2R)-2-{[5-{3-Chloro-2-methyl-4-[2-(4-methylpiperazin-1-yl)ethoxy]phenyl}-6-(4-fluorophenyl)furo[2,3-d]pyrimidin-4-yl]oxy}-3-(2-{[2-(2-methoxyphenyl)pyrimidin-4-yl]methoxy}phenyl)propanoic Acid], the atropoisomer stability [1] was “equilibrate rapidly in solution to give a 1:1 mixture”, the “PARP activation (fold)” value (cleaved PARP) was 129 fold and the “time to reach 500 mm^3 (median of the group)” value ([4]; 6.25 mpk) was 28. The “%TGI (day)” value ([4]; 6.25 mpk) was 103.5 (D14) %, the “%TGI max (day)” value ([4]; 6.25 mpk, d7) was 122.7 (d7) % and the “time to reach 500 mm^3 (median of the group)” value ([4]; 12.5 mpk) was 37. The “%TGI (day)” value ([4]; 12.5 mpk) was 107.7 (D14) %, the “%TGI max (day)” value ([4]; 12.5 mpk, d2) was 184.8 (d2) % and the AUC [5] was 56000 ng·h/mL. For the same compound, the clearance [5] was 2.5 mL/min/kg, the pKi (MCL-1 [3]) was 10.44 and the “cellular activity, fold less” value (NCI-H929 cells; than 16a) was 10 fold.
Work on COc1ccccc1-c1nccc(COc2ccccc2C[C@@H](Oc2ncnc3sc(-c4ccc(F)cc4)c(-c4ccc(OCCN5CCN(C)CC5)c(Cl)c4C)c23)C(=O)O)n1 [Compound 16a, (2R)-2-{[(5Sa)-5-{3-Chloro-2-methyl-4-[2-(4-methylpiperazin-1-yl)ethoxy]phenyl}-6-(4-fluorophenyl)thieno[2,3-d]pyrimidin-4-yl]oxy}-3-(2-{[2-(2-methoxyphenyl)pyrimidin-4-yl]methoxy}phenyl)propanoic Acid] yielded an AUC [5] of 34000 ng·h/mL and a clearance [5] of 6 mL/min/kg.
